The term LC50 denotes the concentration that kills 50% of the test population.

3 compounds from ChEMBL document CHEMBL1144108, “Annocherin and (2,4)-cis- and trans-annocherinones, monotetrahydrofuran Annonaceous acetogenins with a C-7 carbonyl group from Annona cherimolia seeds” (J Nat Prod, 1999) can be followed below.

Data set [1] deals with A498. In words: Selectivity for human A498 cells over human HT29 cells. The format is functional.
Data set [2] deals with A549. As to the kind of experiment: Cytotoxicity against human A549 cells after 7 days by MTT assay. The data set is classed as functional. Conditions: A549, 168 h, read-out: ED50 (the source's name). The gist of the method:
(§1)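 Seven-day in vitro MTT cytotoxicity assay run at the Purdue Cancer Center Cell Culture Laboratory to standard protocols. Lines: A-549 lung carcinoma, MCF-7 breast carcinoma, HT-29 colon adenocarcinoma, A-498 kidney carcinoma, PC-3 prostate adenocarcinoma, MIA PaCa-2 pancreatic carcinoma. Adriamycin served as positive control.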
On the technique in general: Tetrazolium assays rely on reduction of a dye to a coloured formazan, in cell work by metabolically active cells.

The test system of data set [3] is HT-29. In words: Cytotoxicity against human HT-29 cells after 7 days by MTT assay. The data set is classed as functional. To be noted: HT-29, 168 h, read-out: ED50 (the source's name). The gist of the method:
as §1

In data set [4] the test system is MIA PaCa-2. As to the kind of experiment: Cytotoxicity against human MIA PaCa2 cells after 7 days by MTT assay. The data set is classed as functional. To be noted: MIA PaCa-2, 168 h, read-out: ED50 (the source's name). The method in brief: as §1
The subject of data set [5] is MIA PaCa-2. In words: Selectivity for human A498 cells over human MIA PaCa2 cells. The format is functional.
The nature of data set [6]: Toxicity to brine shrimp larvae. To be noted: artemia salina, in vivo. The format is organism-based.
Data set [7] relates to PC-3. In words: Cytotoxicity against human PC-3 cells after 7 days by MTT assay. The data set is classed as functional. To be noted: PC-3, 168 h, read-out: ED50 (the source's name). The method in brief:
as §1

For data set [8], the system named is MCF7. In words: Cytotoxicity against human MCF7 cells after 7 days by MTT assay. The data set is classed as functional. Conditions: MCF7, 168 h, read-out: ED50 (the source's name). The method in brief:
as §1

The test system of data set [9] is A498. In words: Cytotoxicity against human A-498 cells after 7 days by MTT assay. The data set is classed as functional. To be noted: A498, 168 h, read-out: ED50 (the source's name). The method in brief:
as §1

Each structure is given as a SMILES string. Values after ≈ are worked out from the molar mass of the structure shown.

Regarding `CCCCCCCCCCCC[C@H](O)[C@@H]1CC[C@@H]([C@@H](O)CCCCCCCC(O)CC[C@@H](O)CC2=C[C@H](C)OC2=O)O1` (some centres undefined), the Selectivity ratio in [1] and in [5] was 1000 in each case. Moreover, the EC50 amounted to 1.63 µg/mL (≈ 2.73 µM) in data set [2]; 0.001 µg/mL (≈ 0.00168 µM) in data set [3]; 0.001 µg/mL (≈ 0.00168 µM) in [4]; 1.32 µg/mL (≈ 2.21 µM) in data set [7]; 0.011 µg/mL (≈ 0.0184 µM) in data set [8]; 2.96 µg/mL (≈ 4.96 µM) in data set [9]. The compound further gave an LC50 in data set [6] of 0.0125 µg/mL (≈ 0.0209 µM).
As for `CCCCCCCCCCCC[C@H](O)[C@@H]1CC[C@@H]([C@@H](O)CCCCCCCC(=O)CC[C@@H](O)CC2=C[C@H](C)OC2=O)O1` [ANNOCHERIN], the Selectivity ratio in [1] was found to be 161; in data set [5], 131. Further, the EC50 worked out at 1.67 µg/mL (≈ 2.81 µM) in [2]; 3.54 µg/mL (≈ 5.95 µM) in data set [3]; 2.88 µg/mL (≈ 4.84 µM) in [4]; 0.862 µg/mL (≈ 1.45 µM) in [7]; 0.308 µg/mL (≈ 0.518 µM) in [8]; 0.022 µg/mL (≈ 0.037 µM) in [9]. For the same compound, the LC50 in [6] came out at 0.137 µg/mL (≈ 0.23 µM).
For the compound `COc1cccc2c1C(=O)c1c(O)c3c(c(O)c1C2=O)C[C@@](O)(C(=O)CO)C[C@@H]3O[C@H]1C[C@H](N)[C@H](O)[C@H](C)O1` [DOXORUBICIN], the EC50 in data set [2] came out at 0.0043 µg/mL (≈ 0.00791 µM); in data set [3], 0.0168 µg/mL (≈ 0.0309 µM); in data set [4] it was 0.00101 µg/mL (≈ 0.00186 µM); in data set [7] it was 0.0499 µg/mL (≈ 0.0918 µM); in data set [8] it was 0.129 µg/mL (≈ 0.237 µM); in data set [9] it was 0.0156 µg/mL (≈ 0.0287 µM).
